Data as given in ChEMBL document CHEMBL3286367, “Synthesis of new class of spirocarbocycle derivatives by multicomponent domino reaction and their evaluation for antimicrobial, anticancer activity and molecular docking studies” (2014).
Converted amounts (≈) assume the structure as drawn.

Columns and labels:
[1] = tested on: Staphylococcus epidermidis; assay: Antimicrobial activity against Staphylococcus epidermidis MTCC 3615 assessed as zone of inhibition at 1 mg/disc after 24 hrs incubation by disc diffusion assay; assay type: functional
Method in brief: (§1)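 Inocula grown in Mueller Hinton broth for 24 h at 37 °C and swabbed onto Mueller Hinton agar. Discs carried 1 mg compound each and stood 30 min at room temperature before 24 h incubation at 37 °C. Solvent as negative control. Inhibition zones recorded in mm; experiment done twice.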

Staphylococcus aureus [2] = assay: Antimicrobial activity against Staphylococcus aureus MTCC 96 assessed as zone of inhibition at 1 mg/disc after 24 hrs incubation by disc diffusion assay; assay type: functional; method in brief: as §1
Staphylococcus aureus [3] = assay: Antimicrobial activity against methicillin-resistant Staphylococcus aureus assessed as zone of inhibition at 1 mg/disc after 24 hrs incubation by disc diffusion assay; assay type: functional
Method in brief: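 Inoculum grown in Mueller Hinton broth 24 h at 37°C, swabbed onto Mueller Hinton agar and dried 10 min. Discs loaded at 1 mg/disc, then 30 min at room temperature for diffusion. Plates incubated 24 h at 37°C. Solvent negative control; streptomycin positive control. Zone of inhibition read in mm; experiment done twice.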

Micrococcus luteus [4] = assay: Antimicrobial activity against Micrococcus luteus MTCC 106 assessed as zone of inhibition at 1 mg/disc after 24 hrs incubation by disc diffusion assay; assay type: functional; method in brief: as §1
Klebsiella aerogenes [5] = assay: Antimicrobial activity against Enterobacter aerogenes MTCC 111 assessed as zone of inhibition at 1 mg/disc after 24 hrs incubation by disc diffusion assay; assay type: functional; method in brief: as §1
Salmonella typhimurium [6] = assay: Antimicrobial activity against Salmonella typhimurium MTCC 1251 assessed as zone of inhibition at 1 mg/disc after 24 hrs incubation by disc diffusion assay; assay type: functional, Salmonella enterica subsp. enterica serovar Typhimurium; method in brief: as §1
Klebsiella pneumoniae [7] = assay: Antimicrobial activity against Klebsiella pneumonia MTCC 109 assessed as zone of inhibition at 1 mg/disc after 24 hrs incubation by disc diffusion assay; assay type: functional; method in brief: as §1
Proteus vulgaris [8] = assay: Antimicrobial activity against Proteus vulgaris MTCC 1771 assessed as zone of inhibition at 1 mg/disc after 24 hrs incubation by disc diffusion assay; assay type: functional; method in brief: as §1
Shigella flexneri [9] = assay: Antimicrobial activity against Shigella flexneri MTCC 1457 assessed as zone of inhibition at 1 mg/disc after 24 hrs incubation by disc diffusion assay; assay type: functional; method in brief: as §1
Candida albicans = assay: Antifungal activity against Candida albicans MTCC 227 assessed as zone of inhibition at 1 mg/disc after 48 hrs incubation by disc diffusion assay; assay type: functional
Method in brief: (§2)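 Disc diffusion on Mueller Hinton agar with swabbed cultures, 1 mg compound per disc. Discs stood 30 min at room temperature for diffusion, then plates incubated 48 h at 28 °C. Solvent as negative control. Yeast pre-grown in Sabouraud dextrose broth at 28 °C for 48-72 h; filamentous fungal spores came from SDA slants grown 10 days at 28 °C. Zone diameters in mm; run twice.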

Malassezia pachydermatis = assay: Antifungal activity against Malassezia pachydermatis assessed as zone of inhibition at 1 mg/disc after 48 hrs incubation by disc diffusion assay; assay type: functional; method in brief: as §2
Staphylococcus aureus [10] = assay: Antimicrobial activity against Staphylococcus aureus MTCC 96 assessed as absence of visible growth after 48 to 72 hrs; assay type: functional
Staphylococcus aureus [11] = assay: Antimicrobial activity against methicillin-resistant Staphylococcus aureus assessed as absence of visible growth after 48 to 72 hrs; assay type: functional
Method in brief: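 Broth two-fold serial dilution in 96-well plates, 1000 to 7.81 µg/mL, compound dissolved in DMSO (2%). Inoculum grown in Mueller Hinton broth 24 h at 37°C. Streptomycin positive control. 5 µl of tested broth plated on MHA; MIC is the lowest concentration inhibiting visible growth on agar.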

Micrococcus luteus [12] = assay: Antimicrobial activity against Micrococcus luteus MTCC 106 assessed as absence of visible growth after 48 to 72 hrs; assay type: functional
Klebsiella aerogenes [13] = assay: Antimicrobial activity against Enterobacter aerogenes MTCC 111 assessed as absence of visible growth after 48 to 72 hrs; assay type: functional
Salmonella typhimurium [14] = assay: Antimicrobial activity against Salmonella typhimurium MTCC 1251 assessed as absence of visible growth after 48 to 72 hrs; assay type: functional, Salmonella enterica subsp. enterica serovar Typhimurium; conditions: Salmonella enterica
Proteus vulgaris [15] = assay: Antimicrobial activity against Proteus vulgaris MTCC 1771 assessed as absence of visible growth after 48 to 72 hrs; assay type: functional
Shigella flexneri [16] = assay: Antimicrobial activity against Shigella flexneri MTCC 1457 assessed as absence of visible growth after 48 to 72 hrs; assay type: functional
A549 [17] = assay: Anticancer activity against human A549 cells assessed as cell growth inhibition at 5 ug/ml by MTT assay; assay type: functional; conditions: read-out: GI
Method in brief: (§3)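 A549 cells kept in DMEM with 10% FBS, 2 mM L-glutamine, penicillin/streptomycin, pH 7.2. Seeded at 5000 cells/well in medium with compound at 5–50 µg/mL. Grown at 37 °C, 5% CO2. Medium then replaced by 1 mg/mL MTT for 4 h and formazan dissolved in DMSO. Absorbance read at 540 nm; three replicate experiments.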

A549 [18] = assay: Anticancer activity against human A549 cells assessed as cell growth inhibition at 10 ug/ml by MTT assay; assay type: functional; conditions: read-out: GI; method in brief: as §3
A549 [19] = assay: Anticancer activity against human A549 cells assessed as cell growth inhibition at 20 ug/ml by MTT assay; assay type: functional; conditions: read-out: GI; method in brief: as §3
A549 [20] = assay: Anticancer activity against human A549 cells assessed as cell growth inhibition at 30 ug/ml by MTT assay; assay type: functional; conditions: read-out: GI; method in brief: as §3
A549 [21] = assay: Anticancer activity against human A549 cells assessed as cell growth inhibition at 40 ug/ml by MTT assay; assay type: functional; conditions: read-out: GI; method in brief: as §3
A549 [22] = assay: Anticancer activity against human A549 cells assessed as cell growth inhibition at 50 ug/ml by MTT assay; assay type: functional; conditions: read-out: GI; method in brief: as §3
Klebsiella pneumoniae [23] = assay: Antimicrobial activity against Klebsiella pneumonia MTCC 109 assessed as absence of visible growth after 24 hrs
[24] = tested on: Staphylococcus epidermidis; assay: Antimicrobial activity against Staphylococcus epidermidis MTCC 3615 assessed as absence of visible growth after 24 hrs
Shigella flexneri [25] = assay: Antimicrobial activity against Shigella flexneri MTCC 1457 assessed as absence of visible growth after 24 hrs
[26] = tested on: Staphylococcus epidermidis; assay: Antimicrobial activity against Staphylococcus epidermidis MTCC 3615 assessed as absence of visible growth after 48 to 72 hrs; assay type: functional
Klebsiella pneumoniae [27] = assay: Antimicrobial activity against Klebsiella pneumonia MTCC 109 assessed as absence of visible growth after 48 to 72 hrs; assay type: functional

SMILES | inhibition zone (IZ) [1] | inhibition zone (IZ) (Staphylococcus aureus [2]) | inhibition zone (IZ) (Staphylococcus aureus [3]) | inhibition zone (IZ) (Micrococcus luteus [4]) | inhibition zone (IZ) (Klebsiella aerogenes [5]) | inhibition zone (IZ) (Salmonella typhimurium [6]) | inhibition zone (IZ) (Klebsiella pneumoniae [7]) | inhibition zone (IZ) (Proteus vulgaris [8]) | inhibition zone (IZ) (Shigella flexneri [9]) | inhibition zone (IZ) (Candida albicans) | inhibition zone (IZ) (Malassezia pachydermatis) | MIC (Staphylococcus aureus [10]) | MIC (Staphylococcus aureus [11]) | MIC (Micrococcus luteus [12]) | MIC (Klebsiella aerogenes [13]) | MIC (Salmonella typhimurium [14]) | MIC (Proteus vulgaris [15]) | inhibition of growth at 5 µg/mL (A549 [17]) | inhibition of growth at 10 µg/mL (A549 [18]) | MIC (Shigella flexneri [25]) | further results
Cc1ccc([C@H]2[C@@H]3CCCCC=C3C(C#N)=C(N)C23C(=O)c2ccccc2C3=O)cc1 (relative stereo) | 16 mm | 13 mm | 17 mm | 10 mm | 18 mm | 19 mm | 20 mm | 22 mm | 23 mm | 10 mm | 10 mm | 250 µg/mL (≈ 612 µM) | 125 µg/mL (≈ 306 µM) | 250 µg/mL (≈ 612 µM) | 125 µg/mL (≈ 306 µM) | 125 µg/mL (≈ 306 µM) | 62.5 µg/mL (≈ 153 µM) | 3.7% | 10.5% | – | MIC (Shigella flexneri [16]): 62.5 µg/mL (≈ 153 µM); inhibition of growth at 20 µg/mL (A549 [19]): 18.6%; inhibition of growth at 30 µg/mL (A549 [20]): 30.8%; inhibition of growth at 40 µg/mL (A549 [21]): 46.6%; inhibition of growth at 50 µg/mL (A549 [22]): 59.6%; MIC (Klebsiella pneumoniae [23]): 62.5 µg/mL (≈ 153 µM); MIC [24]: 250 µg/mL (≈ 612 µM)
N#CC1=C(N)C2(C(=O)c3ccccc3C2=O)[C@@H](c2ccc(Cl)cc2)[C@@H]2CCCCC=C12 (relative stereo) | 17 mm | 13 mm | 21 mm | 21 mm | 18 mm | 18 mm | 17 mm | 23 mm | 22 mm | 13 mm | 12 mm | 250 µg/mL (≈ 583 µM) | 62.5 µg/mL (≈ 146 µM) | 62.5 µg/mL (≈ 146 µM) | 125 µg/mL (≈ 291 µM) | 125 µg/mL (≈ 291 µM) | 62.5 µg/mL (≈ 146 µM) | 12.1% | 28.1% | 62.5 µg/mL (≈ 146 µM) | inhibition of growth at 20 µg/mL (A549 [19]): 47.5%; inhibition of growth at 30 µg/mL (A549 [20]): 56.2%; inhibition of growth at 40 µg/mL (A549 [21]): 62.4%; inhibition of growth at 50 µg/mL (A549 [22]): 78.8%; MIC (Klebsiella pneumoniae [23]): 125 µg/mL (≈ 291 µM); MIC [24]: 125 µg/mL (≈ 291 µM)
COc1ccc([C@H]2[C@@H]3CCCC=C3C(C#N)=C(N)C23C(=O)CCCC3=O)cc1 (relative stereo) | 13 mm | 14 mm | 15 mm | 21 mm | 14 mm | 11 mm | 16 mm | 17 mm | 19 mm | 10 mm | 9 mm | 250 µg/mL (≈ 664 µM) | 250 µg/mL (≈ 664 µM) | 250 µg/mL (≈ 664 µM) | 250 µg/mL (≈ 664 µM) | 250 µg/mL (≈ 664 µM) | 125 µg/mL (≈ 332 µM) | – | – | 125 µg/mL (≈ 332 µM) | MIC [26]: 250 µg/mL (≈ 664 µM); MIC (Klebsiella pneumoniae [27]): 125 µg/mL (≈ 332 µM)
CN[C@@H]1[C@H](O[C@H]2[C@H](O[C@H]3[C@H](O)[C@@H](O)[C@H](N=C(N)N)[C@@H](O)[C@@H]3N=C(N)N)O[C@@H](C)[C@]2(O)C=O)O[C@@H](CO)[C@H](O)[C@H]1O [STREPTOMYCIN] | 26 mm | 14 mm | 30 mm | 26 mm | 22 mm | 18 mm | 20 mm | 30 mm | 30 mm | – | – | 6.25 µg/mL (≈ 10.7 µM) | 6.25 µg/mL (≈ 10.7 µM) | 6.25 µg/mL (≈ 10.7 µM) | 25 µg/mL (≈ 43 µM) | 30 µg/mL (≈ 51.6 µM) | 6.25 µg/mL (≈ 10.7 µM) | – | – | 6.25 µg/mL (≈ 10.7 µM) | MIC [26]: 6.25 µg/mL (≈ 10.7 µM); MIC (Klebsiella pneumoniae [27]): 6.25 µg/mL (≈ 10.7 µM)
